Sampled rows, rich in hits. Any-hit rate of the full collection: about 1.2%.
CHO-K1 Ca ag: nonselective activator or artifact in parental CHO-K1 cells; activation, % at 3 µM; Fluo-8 calcium fluorescence; scaled to maximal ATP response, vehicle zero; AID 602248; 0.48% of 360,000 active; in the data active = activation above about 15%;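 also: untransfected CHO-K1 host cells lacking M1 receptor as counterscreen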
TRPN1 ag: agonists of zebrafish TRPN1 channel | HEK293 zebrafish TRPN1-YFP, Fluo-8 calcium fluorescence; 100% = response to 87 µM carbachol | activation, % at 3 µM | 0.18% of 220,000 active;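 active = activation above its plate's cutoff, the mean activation of test wells on that plate plus 3 SD, cut at about 19% in these data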;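 also: 0% = DMSO alone and 100% = 87 µM carbachol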
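Material: zebrafish TRPN1-YFP in HEK293 cells. Doses: one dose of 3 µM, 0.3% DMSO. Incubation: dye 1 h 37 °C plus 30 min RT. Measured by: intracellular calcium fluorescence with Fluo-8.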
CHO-K1 Ca antag: M1 antagonist counterscreen hit in parental CHO-K1 cells. 0.6% of 360,000 active. ATP-induced calcium, Fluo-8 fluorescence. inhibition, % at 3 µM;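 active = inhibition above a per-plate cutoff, the plate's mean sample inhibition plus 3 SD, cut at about 24% in these data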;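 also: 0% = DMSO plus EC80 ATP and 100% = DMSO alone without ATP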
CHO-K1 Ca PAM: counter-screen for M1 PAMs: effect in parental CHO-K1 cells | AID 602247 | ATP EC20, Fluo-8 calcium fluorescence; 0% at ATP EC20, 100% at ATP max | 0.02% of 360,000 active | activation, % at 3 µM;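 active = activation above the run cutoff, the mean activation of all test compounds plus 3 SD, cut at about 40% in these data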;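 also: peak over basal fluorescence ratio in a 140 s read after ATP addition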
TRPML3 ag: human mucolipin-3 channel agonism; Q8TDD5; HEK293 TRPML3-YFP, Fluo-8 calcium fluorescence; 100% = the carbachol control signal; activation, % at 3 µM; 0.29% of 220,000 active; AID 1448;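 active = activation above its plate's cutoff, the mean activation of the plate's test wells plus 3 SD, cut at about 12% in these data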;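 also: 0% = DMSO only wells and 100% = carbachol wells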
Target sequence (Q8TDD5 whole entry, looked up): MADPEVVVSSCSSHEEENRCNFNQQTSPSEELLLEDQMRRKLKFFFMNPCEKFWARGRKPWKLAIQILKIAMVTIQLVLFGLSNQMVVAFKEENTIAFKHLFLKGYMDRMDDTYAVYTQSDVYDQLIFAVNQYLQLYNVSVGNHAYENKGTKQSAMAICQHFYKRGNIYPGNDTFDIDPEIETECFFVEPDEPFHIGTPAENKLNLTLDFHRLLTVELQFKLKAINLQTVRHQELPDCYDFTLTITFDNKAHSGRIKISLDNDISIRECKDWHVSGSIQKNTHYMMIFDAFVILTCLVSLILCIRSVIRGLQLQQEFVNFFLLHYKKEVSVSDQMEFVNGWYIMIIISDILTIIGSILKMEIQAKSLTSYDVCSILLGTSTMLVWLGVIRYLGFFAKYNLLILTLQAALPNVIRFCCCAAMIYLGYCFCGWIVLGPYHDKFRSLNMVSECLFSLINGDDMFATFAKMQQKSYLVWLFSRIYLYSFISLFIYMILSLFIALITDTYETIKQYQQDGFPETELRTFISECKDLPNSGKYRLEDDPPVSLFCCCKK
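Material: HEK293 cells stably carrying human TRPML3-YFP; compound dosing: single dose, 3 µM final nominal compound, 0.3% DMSO final; incubation: 1-h 37 °C dye load, 5-s basal, 120-s post-compound reads; technique: Fluo-8 intracellular calcium fluorescence, excitation 470-495 nm, emission 515-575 nm; read-out basis: percent activation from peak-to-basal fluorescence ratio, scaled between DMSO and carbachol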
TRPN1 ag 2: activates zebrafish TRPN1, counter-screen for TRPML3 agonists | activation, % at 3 µM | AID 1525 | 10% of 310 active | shares compounds with TRPML3 ag | HEK293 zebrafish TRPN1-YFP, Fluo-8 calcium fluorescence; scaled: carbachol wells 100%, DMSO wells 0%;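 active = mean activation over replicates above a set limit taken from the earlier TRPN1 channel primary screen, cut at about 19% in these data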;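 also: 100% = carbachol and 0% = 0.3% DMSO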
TRPML3 confirm: human TRPML3 agonism, confirmation; AID 1526; activation, % at 3 µM; 80% of 310 active; shares compounds with TRPML3 ag; HEK293 TRPML3-YFP, Fluo-8 calcium fluorescence; 100% set by carbachol, 0% by DMSO;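 active = activation above a set limit derived from the earlier primary screen, cut at about 12% in these data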
An asterisk follows results filed as active; x = no result shown.

SMILES	CHO-K1 Ca ag	TRPN1 ag	CHO-K1 Ca antag	CHO-K1 Ca PAM	TRPML3 ag	TRPN1 ag 2	TRPML3 confirm
CC1(Oc2ccc3ccccc3c2)CCN(Cc2cccn2-c2nccs2)C1 (centres undefined)	2	x	-6	1	x	x	x
O=C1c2ccccc2-c2onc3ccc(N4CCCC4)c1c23	3	18	9	-14	14*	51*	39*
O=C(Nc1c(S(=O)(=O)c2ccc(Cl)cc2)csc1Br)c1ccccc1Cl	1	-2	-8	-19	33*	-2	44*
COc1cc2oc3ccccc3c2cc1N(CC(=O)N1CCCCC1)S(=O)(=O)c1ccc(C)cc1	3	16	-7	10	179*	48*	147*
O=C(Cc1ccc(Cl)c(Cl)c1)Nc1ccccc1N1CCOCC1	1	0	17	-29	51*	1	67*
CCOC(=O)c1ccc(NC(=O)c2nc(S(=O)(=O)Cc3ccccc3)ncc2Cl)cc1	-1	x	16	-4	x	x	x
O=S(=O)(N1CCCCC1)N1CCN(c2cc(Cl)ccc2Cl)CC1	1	-1	5	6	19*	-1	96*
COc1ccccc1NS(=O)(=O)c1ccc(C(=O)N2CCCC(C(F)(F)F)C2)cc1 (centres undefined)	2	x	9	-22	x	x	x
CC1(C)CC(=O)C=C(c2ccc(-c3cccc4c3sc3ccccc34)cc2)C1=O	1	x	1	16	x	x	x
Cc1cc(C)n(-c2nc(C)nc(NCc3ccccc3)n2)n1	1	3	1	0	25*	3	23*
O=C1Cc2ccccc2C(=O)N1	1	x	-1	1	x	x	x
Cc1cc(C(C)(C)C)oc1C(=O)N(CC(=O)NC1CCCC1)Cc1ccccc1Cl	5	3	-1	20	33*	2	34*
O=C(CCNC(=O)c1ccc([N+](=O)[O-])cc1)Nc1cc(C(F)(F)F)ccc1N1CCOCC1	1	x	-10	22	x	x	x
CCOC(=O)N1CCC(N2C(=O)c3ccccc3C2Nc2ccc(S(=O)(=O)N3CCCCC3)cc2)CC1 (centres undefined)	x	2	x	x	15*	1	10
CC1(C(=O)Nc2cnc3ccccc3c2)CCN1Cc1ccccc1Cl (centres undefined)	3	x	-3	5	x	x	x
COc1ccc(C(O)c2nc(-c3cccc(CO)c3)cs2)cc1 (centres undefined)	2	x	-4	16	x	x	x
COc1ccc(/C=N\NC(=S)SCN2C(=O)C3CCC(C)(C2=O)C3(C)C)cc1 (centres undefined)	2	-1	14	-2	39*	0	0
CCOc1cc(C2NC(=O)c3ccccc3O2)ccc1OC (centres undefined)	1	x	-4	15	x	x	x
CC(c1ccccc1)N(NC(=O)C(O)(c1ccccc1)c1ccccc1)C(=O)c1ccccc1 (centres undefined)	1	-1	-10	20	13*	-1	65*
O=C(CCCN1C(=O)C(=Cc2ccc3c(c2)OCO3)SC1=S)Nc1ccc(C(=O)O)c(O)c1	-1	x	3	4	x	x	x
FC(F)Sc1ccc(NC(=S)NC2CCCC2)cc1	12	17	-1	6	12*	20*	7
CCOC(=O)c1oc2cc(O)ccc2c(=O)c1-c1ccccc1OC	0	1	-6	2	0	x	x
O=S(=O)(c1ccc(Cl)cc1Br)N1CCCCC1	0	0	-15	8	15*	-1	27*
COc1cc2oc3ccccc3c2cc1N(CC(=O)N(C)C)S(=O)(=O)c1ccc(C)cc1	0	-1	-6	12	1	x	x
CCN(CC)c1ccc(NC(=O)COc2ccc(N(C)S(=O)(=O)c3cccs3)cc2)cc1	1	-1	2	-13	14*	1	28*
SMILES	CHO-K1 Ca ag	TRPN1 ag	CHO-K1 Ca antag	CHO-K1 Ca PAM	TRPML3 ag	TRPN1 ag 2	TRPML3 confirm
C=CCOc1ccc2c(c1)c(S(=O)(=O)c1ccc(C)cc1)cn2COC	0	1	-23	9	127*	0	139*
CCCNC(=O)C1(C)CCN(C(=O)COCc2ccccc2)C1 (centres undefined)	0	x	-4	18	x	x	x
Cc1ccc(S(=O)(=O)c2c(C)nn(C(C)(C)C)c2OC(=O)C(C)(C)C)cc1	1	4	-13	19	46*	5	39*
CC1CN(C(=O)COC(=O)c2cncc(Br)c2)CC(C)O1 (centres undefined)	0	x	-8	8	x	x	x
O=C(C1=C(O)C(=O)N(c2nccs2)C1c1ccccc1)c1cc2ccccc2o1 (centres undefined)	24*	16	10	3	12*	5	2
O=C(Cn1ncc2ccccc2c1=O)Nc1cccc(C(F)(F)F)c1	0	x	-10	-1	x	x	x
CCOc1ccc(NC(=S)N(CCCN2CCCC2)Cc2cccn2Cc2ccc(Cl)cc2)cc1	1	2	-3	6	1	x	x
CSc1nsc(/C=C/Nc2cccc(Cl)c2)c1C#N	1	1	-5	3	40*	0	14*
OC[C@@H]1CN(Cc2ccc3c(c2)OCO3)C[C@H](n2cnc3c(NC4CCCC4)ncnc32)O1	1	x	1	21	x	x	x
O=C(CN1CCN(S(=O)(=O)c2ccc(F)cc2)CC1)Nc1ccc(Cl)c(C(F)(F)F)c1	5	1	-4	5	15*	4	43*
COC(=O)c1ccc(NC(=O)c2ccc3nccnc3c2)cc1	7	x	-11	24	x	x	x
Fc1ccc(NC(=S)SCc2ccc3c(c2)OCO3)cc1F	6	x	16	-6	x	x	x
O=C1C=CN(C2OC(CO)C(O)C2O)C(=O)C1 (centres undefined)	0	x	-21	16	x	x	x
CC1(C)CC2CC(C)(CN2C(=S)Nc2ccccc2F)C1 (centres undefined)	1	-1	-9	31	1	x	x
CN(C1CCCCC1)S(=O)(=O)c1cccc(C(=O)OCC(=O)NC2CCCc3ccccc32)c1 (centres undefined)	1	4	8	-13	70*	4	61*
CSc1ccccc1NC(=O)C1(C)CCN1C(=O)Cc1ccccc1Cl (centres undefined)	0	x	-14	-1	x	x	x
CC(=O)Nc1ccc(SCC(=O)N(C)CC(=O)Nc2ccccc2Cl)cc1	1	x	1	8	x	x	x
CN(C)c1ccc(/C=N\NC(=S)SCN2C(=O)C3CCC(C)(C2=O)C3(C)C)cc1 (centres undefined)	0	0	1	2	16*	0	0
Cc1sc(NC(=O)C2C3CCC(C3)C2C(=O)O)c(C(N)=O)c1-c1ccc(C(C)(C)C)cc1 (centres undefined)	1	1	-1	12	18*	1	0
